Assay outcomes as filed in PubChem BioAssay.
An excerpt weighted towards active compounds, which were near 1.6% of everything screened.
MBD2 DNA inh – inhibitors of human MBD2 binding to methylated oligonucleotide | Q9UBB5 | TR-FRET | inhibition, % at 4.4 µM | actives 0.31% (n = 370,000); in the data active = inhibition above about 13%
UHRF1 MBD2 ctr – UHRF1 methyl-DNA binding inhibition; Q96T88; UHRF1 binding to methylated oligo, TR-FRET; inhibition, % at 4.4 µM; actives 0.75% (n = 370,000); in the data active = inhibition above about 21%;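 also: UHRF1 SRA domain binding a hemimethylated CpG hairpin DNA probe; 0% = median of test compound wells and 100% = reference inhibitor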
LEDGF integ inh – blocks HIV-1 LEDGF/p75-dependent DNA integration; TR-FRET IN-LEDGF/p75 DNA integration, Eu/Cy5; inhibition, % at 3.7 µM; actives 0.64% (n = 370,000); AID 743269;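 active = inhibition above the screen-wide mean plus 3 SD, cut at about 13% in these data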;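 also: signal is the Cy5 over europium emission ratio at 671 and 618 nm; 0% = plate median of compound wells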
TDP2 absorb – blocks human TDP2 phosphodiesterase activity; O95551; recombinant TDP2, T5PNP hydrolysis, p-nitrophenol absorbance 415 nm; inhibition, % at 12.8 µM; actives 0.34% (n = 370,000);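 active = inhibition above the mean of all tested compounds plus 3 SD, set per campaign, cut at about 25% in these data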;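 also: 0% = DMSO with enzyme and 100% = buffer with substrate but no TDP2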
Target sequence (O95551 whole entry, looked up): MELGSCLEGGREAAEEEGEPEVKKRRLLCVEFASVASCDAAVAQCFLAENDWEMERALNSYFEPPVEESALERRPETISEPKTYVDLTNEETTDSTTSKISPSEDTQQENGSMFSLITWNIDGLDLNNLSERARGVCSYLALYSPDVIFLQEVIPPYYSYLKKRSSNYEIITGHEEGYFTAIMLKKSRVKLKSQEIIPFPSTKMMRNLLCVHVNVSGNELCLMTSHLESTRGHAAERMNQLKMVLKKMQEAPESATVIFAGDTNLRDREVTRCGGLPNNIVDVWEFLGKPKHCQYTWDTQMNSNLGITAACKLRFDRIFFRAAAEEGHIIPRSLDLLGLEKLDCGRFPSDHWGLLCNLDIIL
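System – recombinant human TDP2 · Amount – 120 nM TDP2 per well · Buffer or medium – Mg2+-containing Tris-HCl buffer, pH 7.5 · Reagent – T5PNP substrate, 5 mM · Dosing – 12.8 µM single point, 1% DMSO · Incubation – 2 h at 37 °C · Measured by – epi absorbance · Read-out basis – percent inhibition · Benchmarks – high control without enzyme, low control DMSO plus TDP2 · Repeats – singlicate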
IN multimer act – HIV-1 integrase multimerization activation, counter-screen. AID 1053131. TR-FRET HIV-1 integrase multimerization, biochemical. actives 17% (n = 2,000). activation, % at 7.7 µM. shares compounds with LEDGF integ inh; in the data active = activation above about 8.9%
TRFRET interf – counter-screen for LEDGF/p75 integration inhibitors: TR-FRET optical interference | 2,000 tested, under 10 active | inhibition, % at 7.7 µM | shares compounds with LEDGF integ inh | TR-FRET optical interference counterscreen, HIV-1 IN multimerization;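 active = inhibition above the mean over all tested compounds plus 3 SD, which no compound reached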;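 also: 0% = integrase with antibodies and DMSO and 100% = antibodies without integrase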
LEDGF integ conf – confirmation of HIV-1 LEDGF/p75-dependent integration inhibitors. shares compounds with LEDGF integ inh. TR-FRET LEDGF/p75-dependent HIV-1 integration, biochemical. inhibition, % at 3.7 µM. actives 36% (n = 2,000). AID 1053136; in the data active = inhibition above about 14%
* hit, by the source's call; nt = no result given.

SMILES	MBD2 DNA inh	UHRF1 MBD2 ctr	LEDGF integ inh	TDP2 absorb	IN multimer act	TRFRET interf	LEDGF integ conf
O=C(NCC(c1cccs1)N1CCOCC1)c1ccccc1NS(=O)(=O)c1cccc([N+](=O)[O-])c1 (configuration not stated)	5.5	-0.2	-1.3	2.6	nt	nt	nt
COc1ccc(C2CC(c3ccc(C)cc3)=NN2C(=O)c2ccccc2)cc1 (configuration not stated)	-1.5	-0.1	-6.2	9.8	nt	nt	nt
CC(C=CC(O)=C1C(=O)CNC1=O)=C[C@@H](C)C1OC2(C)OC(C(=O)C3O[C@@]32C)C1C (some centres not stated)	-7.1	-7.2	21.7*	-1.5	4.5	-23.0	11.5
O=C1Nc2ccc(S(=O)(=O)N3CCCC3C(=O)O)c3cccc1c23 (configuration not stated)	-5.4	0.6	13.7*	-1.2	-2.0	10.3	-5.6
COC(=O)C1CN(Cc2ccccc2)CCS(=O)(=O)N1Cc1ccccc1F (configuration not stated)	-4.6	-0.6	0.0	-2.4	nt	nt	nt
CC(C)NC(=O)N(C)C[C@H]1Oc2c(NS(=O)(=O)c3ccccc3)cccc2C(=O)N([C@H](C)CO)C[C@@H]1C	-1.8	-3.2	34.6*	6.7	1.1	-3.9	0.8
CC1(C(=O)NCCC(F)(F)F)Cc2c(-c3cccc(C(N)=O)c3)ccnc2O1 (configuration not stated)	-2.3	0.6	14.2*	2.6	-1.8	9.1	-1.7
COc1ccc(-n2nc3cc(C)c(N)cc3n2)cc1Cl	4.3	18.2	14.8*	-8.3	-0.3	1.6	-5.7
Cn1ccc2c(N(Cc3ccccc3)Cc3ccccc3)cc3c(c21)C1CCC3O1 (configuration not stated)	-10.4	-5.2	19.7*	7.2	-1.2	4.2	-2.8
C[C@H]1[C@@H](OC(=O)Nc2ccc(C#N)cc2)CC[C@@]23CCCN2C(=O)CCC[C@@H]13	-0.3	-1.7	-0.9	-1.7	nt	nt	nt
Cc1ccc(CN2CCN(C(=O)CCN3C(=O)c4ccccc4C3=O)CC2)cc1	3.8	2.8	79.2*	5.0	-0.5	2.8	1.9
Oc1ccccc1NCC(O)Cn1ccc2ccccc21 (configuration not stated)	7.5	-1.7	0.2	16.8	nt	nt	nt
CN(Cc1ccco1)C(=O)[C@@H](Cc1ccccc1)NC(=O)[C@H]1O[C@@H](n2ccc(=O)[nH]c2=O)[C@H](O)[C@@H]1O	-7.0	-1.6	8.2	-5.1	nt	nt	nt
Cc1ccc(NC(=O)c2ncc(Cl)c(Cl)c2Cl)cc1C	4.1	-1.2	1.2	2.7	nt	nt	nt
CCC(C)(C)NC(=O)C(c1cccc(OC)c1OC)N(C(=O)CCC(=O)Nc1cc(C)on1)C(C)C (configuration not stated)	-5.3	0.0	15.9*	1.0	-0.6	3.2	-14.2
O=C(Cn1cncn1)NCc1ccc(Cl)cc1	-0.4	-3.4	18.9*	-5.0	0.1	-0.7	-1.1
CCOC(=O)N1CCN(C(=O)CCc2ccccc2)CC1	-6.5	3.1	56.1*	0.6	5.9	-28.7	-0.4
Cc1ccccc1Cn1ccc(NC(=O)c2nc3ncccn3n2)n1	2.3	-3.2	1.1	-0.2	nt	nt	nt
O=C(Nc1nccs1)Oc1ccccc1	2.9	0.9	16.4*	3.3	1.1	-3.9	-9.8
CCN=C1S/C(=C\c2cc(Cl)c(OC)c(OC)c2)C(=O)N1CC	0.7	0.4	17.4*	3.6	-0.3	0.9	-10.9
Cc1ccc(-c2nc3ccc([N+](=O)[O-])cc3[nH]2)cc1	4.5	-2.1	1.3	3.2	nt	nt	nt
c1ccc2c(c1)OCc1nccn1-2	-1.9	-0.1	-3.1	9.3	nt	nt	nt
CCCCCc1ccc(NC(=O)OCCCN2CCC3(CCC(c4ccccc4)CC3)C2=O)cc1 (configuration not stated)	6.5	3.1	2.0	-1.8	nt	nt	nt
O=C(O)c1ccccc1Nc1cc(Cl)c2nonc2c1[N+](=O)[O-]	-11.5	-1.6	-1.9	-4.4	nt	nt	nt
CCC[C@H]1[C@@H](OC(=O)NCc2ccc(OC)cc2)CC[C@@]23CCCN2C(=O)CCC[C@@H]13	-1.3	0.2	5.2	-0.7	nt	nt	nt
C[C@H]1CN([C@@H](C)CO)C(=O)CCCn2cc(nn2)CO[C@@H]1CN(C)S(=O)(=O)c1ccc(F)cc1	0.2	-5.4	1.7	4.8	nt	nt	nt
CC(=O)Oc1ccc(/C=C2/C(=O)N(c3ccccc3)N=C2C)cc1	23.6*	16.2	50.8*	71.0*	0.8	-3.9	-1.8
O=C1CC(c2ccco2)CC(O)=C1C=Nc1cc(Cl)ccc1O (configuration not stated)	3.7	21.1*	34.3*	-15.1	5.3	-18.9	15.6*
Cc1cc([N+](=O)[O-])ccc1NC(=O)Cc1ccc(F)cc1	-4.6	-1.5	85.5*	3.2	4.1	-14.2	1.6
